The full list was thinned out, with hits kept by preference.
Avidin bead fluor: avidin bead compound fluorescence profile. Avidin beads, compound fluorescence 488/530 nm, flow cytometry; stronger effect = higher value. AID 1775. 220,000 compounds, 0.38% hits. fluorescence (KMESF) at 10 µM; in the data active = fluorescence above about 47
GSH fluor: GSH bead compound fluorescence profile; GSH beads flow cytometry, compound fluorescence 488/530 nm; stronger effect = higher value; fluorescence (KMESF) at 10 µM; 190,000 compounds, 0.25% hits; in the data active = fluorescence above about 89;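 note: glutathione beads carrying GST-tagged Bcl family fusion proteins plus one bare bead set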
PKD1 inh: inhibitors of human PKD1 kinase | Q15139 | PKD1 kinase fluorescence polarization assay | inhibition, % (test concentration not listed) | 200,000 compounds, 0.056% hits
Target sequence (Q15139 whole entry, looked up): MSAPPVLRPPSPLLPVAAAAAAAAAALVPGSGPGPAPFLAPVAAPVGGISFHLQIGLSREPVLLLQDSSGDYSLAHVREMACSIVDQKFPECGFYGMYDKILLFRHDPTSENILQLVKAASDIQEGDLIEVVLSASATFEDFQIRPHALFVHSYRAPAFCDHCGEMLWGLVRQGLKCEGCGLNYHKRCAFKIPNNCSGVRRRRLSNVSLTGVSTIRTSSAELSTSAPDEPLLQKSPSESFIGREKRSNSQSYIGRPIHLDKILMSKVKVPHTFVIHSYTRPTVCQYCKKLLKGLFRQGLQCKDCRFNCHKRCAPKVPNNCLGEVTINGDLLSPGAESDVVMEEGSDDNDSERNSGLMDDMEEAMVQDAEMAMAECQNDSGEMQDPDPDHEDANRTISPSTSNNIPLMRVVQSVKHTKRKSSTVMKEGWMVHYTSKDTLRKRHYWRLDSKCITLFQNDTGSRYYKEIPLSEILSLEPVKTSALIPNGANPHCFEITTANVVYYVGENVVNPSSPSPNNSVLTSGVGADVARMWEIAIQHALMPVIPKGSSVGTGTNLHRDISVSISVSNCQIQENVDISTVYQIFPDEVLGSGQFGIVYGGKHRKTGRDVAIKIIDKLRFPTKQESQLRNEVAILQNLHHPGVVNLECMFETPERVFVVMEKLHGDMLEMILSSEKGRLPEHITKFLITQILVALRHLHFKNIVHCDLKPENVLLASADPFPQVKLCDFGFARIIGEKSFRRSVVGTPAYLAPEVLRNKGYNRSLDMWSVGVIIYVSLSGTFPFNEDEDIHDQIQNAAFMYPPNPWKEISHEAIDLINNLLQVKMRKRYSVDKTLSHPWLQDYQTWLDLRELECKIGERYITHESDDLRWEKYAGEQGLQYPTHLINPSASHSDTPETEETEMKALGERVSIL
ABCG2 inh: inhibitors of human ABCG2 transporter, ABCB1 counter-screen; Q9UNQ0; IgMXP3 cells, JC-1 efflux, flow cytometry; inhibition, % at 6.6 µM; 190,000 compounds, 0.1% hits; AID 1325;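 active = inhibition above 80%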
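System: two drug-resistant human cell lines, ABCG2 and ABCB1; controls: nicardipine high and DMSO low controls; times: 10 min exposure at 25 °C with rotation, no wash; detection: flow cytometry of retained JC-1 fluorescence; read-out basis: percent efflux inhibition, scaled nicardipine 100% to DMSO 0%; doses: one concentration, 6.6 µM final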
Lmaj promast: Leishmania major promastigote growth inhibition; Leishmania major promastigotes, resazurin fluorescence viability; 200,000 compounds, 9% hits; inhibition, % at 10 µM;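 note: promastigotes grown with compound for 44 hours at 28 °C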
ABCB1 inh: blocks JC-1 efflux by human ABCB1 transporter; CCRF-Adr cells, flow cytometry; P08183; inhibition, % at 6.6 µM; 190,000 compounds, 0.067% hits; in the data active = inhibition above about 40%;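 note: higher value means more JC-1 retained so stronger ABCB1 efflux block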
A number is an active result; n = inactive; x = no result shown. Cut-off read from the data, not from the text of the source, unless noted: active = inhibition above about 50%; inactive = the rest.

SMILES | Avidin bead fluor | GSH fluor | PKD1 inh | ABCG2 inh | Lmaj promast | ABCB1 inh
CC1(C)CC(=O)C2=C(C1)OC1=C(C(=O)CC(C)(C)C1)C2c1ccc(O)cc1O | n | n | n | n | 76 | n
Cn1c(=O)c2c(nc(NCCCN3CCOCC3)n2Cc2cccc(Cl)c2)n(C)c1=O | x | x | n | x | 98 | x
CC(=O)Nc1ccc(S(=O)(=O)Oc2ccc(C=O)cc2)cc1 | n | n | n | n | 78 | n
COc1ccc(NS(=O)(=O)c2ccc(NC(=O)c3ccc(Br)cc3)cc2)nn1 | n | n | n | n | n | n
O=S(=O)(c1ccc2oc3ccc(S(=O)(=O)N4CCCCC4)cc3c2c1)N1CCCCC1 | n | n | n | n | n | n
O=C(NCC1CCCO1)C(c1cccs1)N(C(=O)c1ccc(-c2ccccc2)[nH]1)C1CCCC1 (stereo not given) | n | n | n | n | 92.2 | n
CC(C)Oc1ccc(-c2cc(=O)[nH]c(=O)[nH]2)cc1 | n | n | n | n | n | n
CCCCN1C(C)=CC(=C2C(=O)c3ccccc3C2=O)C=C1C | n | n | n | n | n | n
CCSc1nnc(NC(=O)[C@@H](NC(=O)c2ccccc2)C(C)C)s1 | n | n | n | n | 50.1 | n
Cc1cc(NC(=O)/C=C/C(=O)N(CC(=O)NC2CCCC2)c2cccc3ccccc23)no1 | n | n | n | n | 96 | n
O=C1CCC(=O)N1OCCCOc1ccc(Br)cc1Cl | n | n | n | n | n | n
C(#CCN1CCCC1)CC(c1ccccc1)c1ccccc1 | n | n | n | n | 100 | n
O=S(=O)(Nc1cc(Sc2ncn[nH]2)c(O)c2ccccc12)c1ccccc1 | n | n | n | n | 99 | n
C=C1CCN(CC(=O)OC)S(=O)(=O)c2ccccc21 | n | x | x | x | x | x
COc1cc(CN2CCN(c3cccc(C)c3C)CC2)cc(Br)c1O | n | 272 | n | n | 95 | n
COc1ccc(NN=Nc2nc3c([nH]2)c(=O)n(C)c(=O)n3C)cc1 | n | x | x | x | x | x
CCOc1c(Br)cc(CNc2ccc3c(c2)OCCO3)cc1OC | n | n | n | n | n | n
COc1ccc(CN2CCN(S(=O)(=O)c3ccc(F)cc3)CC2)cc1OC | x | n | n | n | n | n
O=C(N/N=C\c1c(O)ccc2ccccc12)c1ccc(S(=O)(=O)N2CCCCC2)cc1 | n | n | n | n | 100 | n
Cc1cc(C)cc(Nc2nc3c(S(=O)(=O)c4ccccc4)nnn3c3ccccc23)c1 | n | n | n | n | n | n
Cc1ccc(S(=O)(=O)NCCC(=O)Nc2nnc(C)s2)cc1 | n | n | n | n | n | n
CC(=O)N1CCN(c2ccc(Nc3ncnc4c3oc3ccccc34)cc2)CC1 | n | n | n | n | 62.3 | n
Cc1cccc(NC(=O)CCN2CC(C)OC(C)C2)c1 (stereo not given) | n | n | n | n | 89 | n
O=C(CCc1ccccc1)Nc1cc(C(=O)O)cc(C(=O)O)c1 | n | n | n | n | n | n
CCOC(=O)c1cc2c(=O)n3ccccc3nc2n(CCOC)c1=NC(=O)c1ccncc1 | n | n | n | n | n | n
SMILES | Avidin bead fluor | GSH fluor | PKD1 inh | ABCG2 inh | Lmaj promast | ABCB1 inh
Cc1cc(C)cc(NS(=O)(=O)c2ccc(NC(=S)Nc3ccccc3)cc2)c1 | n | n | n | n | 82 | n
CCc1nc(C)cn1S(=O)(=O)c1cc(F)ccc1OC | n | n | n | n | n | n
C=CCN1C(=O)CSc2ccc(C(=O)NCCC3=CCCCC3)cc21 | n | n | n | n | 75.5 | n
NC(=O)COC(=O)c1cccc(S(=O)(=O)N2CCN(c3ccc(F)cc3)CC2)c1 | n | n | n | n | n | n
O=[N+]([O-])c1ccc(-c2nc3ccc([N+](=O)[O-])cc3[nH]2)cc1 | n | n | n | n | n | n
CN1C(=S)N(c2cccnc2)C(=O)/C1=C\c1ccc(N(C)C)cc1 | n | n | n | n | n | n
COc1ccc(/C=C/C(=O)c2cc(F)ccc2OC(=O)c2ccccc2C)cc1OC | n | n | n | n | 60 | n
C#CC(=O)N(c1ccc(OC)cc1OC)C(C(=O)NC1CCCC1)c1cccs1 (stereo not given) | n | n | n | n | 94 | n
CCc1nc(C)cn1S(=O)(=O)c1cc(C)c(OC)c(C)c1C | n | n | n | n | 93 | n
CCc1nc(C)cn1S(=O)(=O)c1cc(C)c(OC)cc1C | n | n | n | n | n | n
CCn1cc(CN2CCc3c([nH]c4ccccc34)C2c2cccc(OC)c2OC)c(C)n1 (stereo not given) | n | n | n | n | n | n
COc1ccc(C2CC(=O)C3=C(C2)Nc2ncnn2C3c2ccccc2C)c(OC)c1 (stereo not given) | n | n | n | n | 100 | n
Cn1[nH]c(C(F)(F)F)cc1=O | n | n | n | n | n | n
CC1(C)CNc2cc([N+](=O)[O-])ccc2S1 | n | n | n | n | n | n
Cc1ccc(NC(=O)CSc2ccccn2)cc1S(=O)(=O)N1CCOCC1 | n | n | n | n | n | n
CC(Nc1c([N+](=O)[O-])c(=O)oc2ccccc12)C(Cl)c1ccccc1 (stereo not given) | n | n | n | n | 56 | n
Cc1ccc(CNc2ccc3c(c2)ncn3C)cc1 | n | n | n | n | 60 | n
COc1ccc(S(=O)(=O)N2c3ccccc3OCC2c2ccccc2)cc1 (stereo not given) | n | n | n | n | n | n
Cc1cccc2nc(-c3ccccc3)nc(N[C@@H](CO)c3ccccc3)c12 | n | n | n | n | n | n
Cc1ccccc1NC(=O)N(CCc1nc2ccccc2[nH]1)Cc1ccccc1 | n | n | n | n | 58 | n
COc1ccccc1N1CCN(C(=O)CN(c2ccc(C)c(C)c2)S(C)(=O)=O)CC1 | n | 268 | n | n | n | n
COc1ccc(Cl)c2c1[nH]c1nc(SCc3cccnc3)nnc12 | n | n | n | n | n | n
O=c1c2cc(NC(=S)NCCCN3CCC(Cc4ccccc4)CC3)ccc2nc2n1CCCCC2 | n | n | n | n | 99 | n
Cc1ccc2c(c1)c(N=NC(N)=S)c(O)n2Cc1ccccc1 | n | n | n | n | n | n
COc1cc2c(cc1OC)CN(c1ccc(-c3ccccc3OC)nn1)CC2 | n | n | n | n | 100.1 | n
CCc1ccc(NC(=O)CC2C(=O)N(c3ccc(C)cc3)C(=O)N2CCc2ccncc2)cc1 (stereo not given) | n | n | n | n | 51 | n
COc1ccc(OC)c(/C=C/C(=O)N(C)CC(=O)Nc2cc(C)ccc2C)c1 | n | n | n | n | 87 | n
CCC1CCCCN1CCNC(=O)C1CCN(S(=O)(=O)c2c(C)noc2C)CC1 (stereo not given) | n | n | n | n | 77 | n
O=C(NCC1CCCO1)C(c1cccs1)N(Cc1ccccc1)C(=O)c1ccc(-c2ccccc2)[nH]1 (stereo not given) | n | n | n | n | 68.1 | n

Screening results from PubChem.
